Measurements taken from ChEMBL document CHEMBL1141088, “A new pyridazine series of GABAA alpha5 ligands” (J Med Chem, 2005).

What was measured:
[1] = target: T1, GABA-A receptor; alpha-3/beta-3/gamma-2 (Homo sapiens, UniProt P18507+P28472+P34903); assay: Displacement of [3H]-Ro- 15-1788 binding from human recombinant Gamma-aminobutyric acid A receptor alpha-3-beta-3-gamma-2 expressed in mouse fibroblast L(tk-) cells (30 min at 24 degrees C, pH 7.4); type: cell-based
T1 sequence (P18507 whole entry): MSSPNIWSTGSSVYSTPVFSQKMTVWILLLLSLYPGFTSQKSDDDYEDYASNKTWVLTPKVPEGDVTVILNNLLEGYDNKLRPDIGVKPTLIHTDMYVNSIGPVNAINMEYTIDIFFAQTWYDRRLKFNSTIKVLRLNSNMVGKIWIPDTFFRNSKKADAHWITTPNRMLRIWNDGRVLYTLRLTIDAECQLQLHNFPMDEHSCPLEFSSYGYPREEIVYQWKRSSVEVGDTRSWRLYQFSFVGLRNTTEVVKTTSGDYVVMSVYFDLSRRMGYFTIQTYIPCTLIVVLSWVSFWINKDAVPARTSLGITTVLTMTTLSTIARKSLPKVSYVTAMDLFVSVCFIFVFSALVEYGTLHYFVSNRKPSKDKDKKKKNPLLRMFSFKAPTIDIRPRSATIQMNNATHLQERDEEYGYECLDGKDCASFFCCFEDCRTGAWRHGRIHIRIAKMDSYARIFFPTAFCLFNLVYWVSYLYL
T1 sequence (P28472 whole entry): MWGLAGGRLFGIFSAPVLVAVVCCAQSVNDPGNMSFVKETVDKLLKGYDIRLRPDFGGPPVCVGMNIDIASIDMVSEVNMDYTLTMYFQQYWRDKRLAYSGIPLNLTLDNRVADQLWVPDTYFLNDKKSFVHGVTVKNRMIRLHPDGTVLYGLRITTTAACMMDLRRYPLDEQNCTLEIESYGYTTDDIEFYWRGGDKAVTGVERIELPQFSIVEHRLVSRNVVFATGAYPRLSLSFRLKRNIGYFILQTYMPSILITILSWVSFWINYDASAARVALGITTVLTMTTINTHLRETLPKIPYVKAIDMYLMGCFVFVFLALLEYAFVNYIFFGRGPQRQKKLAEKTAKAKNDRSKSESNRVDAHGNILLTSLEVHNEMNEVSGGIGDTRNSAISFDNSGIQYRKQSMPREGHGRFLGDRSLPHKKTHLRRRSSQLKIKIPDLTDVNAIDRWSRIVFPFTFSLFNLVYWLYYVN
T1 sequence (P34903 whole entry): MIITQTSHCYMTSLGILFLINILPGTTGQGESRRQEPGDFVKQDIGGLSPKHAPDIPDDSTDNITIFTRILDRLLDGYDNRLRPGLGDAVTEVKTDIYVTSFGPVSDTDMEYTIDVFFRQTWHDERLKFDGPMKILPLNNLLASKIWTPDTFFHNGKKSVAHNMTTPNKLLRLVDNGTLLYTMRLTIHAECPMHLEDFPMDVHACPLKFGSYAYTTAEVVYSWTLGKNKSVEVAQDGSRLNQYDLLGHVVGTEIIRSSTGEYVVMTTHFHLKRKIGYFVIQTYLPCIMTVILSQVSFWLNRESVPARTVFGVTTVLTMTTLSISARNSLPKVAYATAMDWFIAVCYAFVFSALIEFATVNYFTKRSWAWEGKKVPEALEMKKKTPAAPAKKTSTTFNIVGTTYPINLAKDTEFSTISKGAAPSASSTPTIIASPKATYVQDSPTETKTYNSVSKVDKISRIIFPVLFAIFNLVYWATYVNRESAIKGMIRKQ
Procedure, shortened: (§1)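 Membranes from L(tk-) cells stably expressing human α1, α3 or α5 β3γ2 in 50 mM Tris pH 7.4. [3H]Ro15-1788 at 1.8 nM final, 30 min at 24 °C. Nonspecific binding set with 10 µM flunitrazepam, total binding in 0.1% DMSO. Filtration, scintillation counting. Ki is mean ± SEM of ≥3 independent determinations.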

[2] = target: T2, GABA-A receptor; alpha-5/beta-3/gamma-2 (Homo sapiens, UniProt P18507+P28472+P31644); assay: Displacement of [3H]-Ro- 15-1788 binding from human recombinant Gamma-aminobutyric acid A receptor alpha-5-beta-3-gamma-2 expressed in mouse fibroblast L(tk-) cells (30 min at 24 degrees C, pH 7.4); type: cell-based; procedure, shortened: as §1
T2 sequence (P18507 whole entry): T1 sequence (P18507 whole entry)
T2 sequence (P28472 whole entry): T1 sequence (P28472 whole entry)
T2 sequence (P31644 whole entry): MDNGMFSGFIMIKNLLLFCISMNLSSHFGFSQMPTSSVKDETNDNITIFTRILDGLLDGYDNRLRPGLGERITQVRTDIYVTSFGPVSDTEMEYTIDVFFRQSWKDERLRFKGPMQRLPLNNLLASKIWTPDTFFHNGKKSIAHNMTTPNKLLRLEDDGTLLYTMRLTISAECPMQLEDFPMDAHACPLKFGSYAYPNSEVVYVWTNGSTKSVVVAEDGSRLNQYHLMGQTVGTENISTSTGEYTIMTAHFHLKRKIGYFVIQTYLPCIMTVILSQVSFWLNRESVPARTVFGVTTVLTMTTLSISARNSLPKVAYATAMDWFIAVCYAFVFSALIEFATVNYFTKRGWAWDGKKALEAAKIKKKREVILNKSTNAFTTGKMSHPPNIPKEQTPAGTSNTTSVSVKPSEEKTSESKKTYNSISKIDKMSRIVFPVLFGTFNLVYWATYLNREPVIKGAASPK

[3] = target: T3, GABA-A receptor; alpha-3/beta-3/gamma-2 (Homo sapiens) (UniProt P18507+P28472+P34903); assay: Efficacy at GABAA alpha-3-beta-3-gamma-2 receptor expressed in mouse fibroblast L(tk-) cells measured at 300 nM derived from at least three plates/day screened over a minimum of 2 days; type: functional, cell-based
Procedure, shortened: (§2)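 FRET membrane-potential (VIPR) assay in L(tk-) cells with receptor expression induced 24 h by 1 µM dexamethasone. Dye-loaded 30 min in low-Cl- HEPES buffer pH 7.4: 4 µM CC2-DMPE, 1 µM DiSBAC2(3), 0.5 mM tartrazine. Basal read 8 s, compound at 300 nM, half-maximal GABA 22 s later, 1 Hz reads. Background-subtracted 460/580 nm ratio, normalized to DMCM as -100%.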

[4] = target: T4, GABA-A receptor; alpha-1/beta-3/gamma-2 (Homo sapiens, UniProt P14867+P18507+P28472); assay: Displacement of [3H]-Ro- 15-1788 binding from human recombinant Gamma-aminobutyric acid A receptor alpha-1-beta-3-gamma-2 expressed in mouse fibroblast L(tk-) cells (30 min at 24 degrees C, pH 7.4); type: cell-based; procedure, shortened: as §1
T4 sequence (P14867 whole entry): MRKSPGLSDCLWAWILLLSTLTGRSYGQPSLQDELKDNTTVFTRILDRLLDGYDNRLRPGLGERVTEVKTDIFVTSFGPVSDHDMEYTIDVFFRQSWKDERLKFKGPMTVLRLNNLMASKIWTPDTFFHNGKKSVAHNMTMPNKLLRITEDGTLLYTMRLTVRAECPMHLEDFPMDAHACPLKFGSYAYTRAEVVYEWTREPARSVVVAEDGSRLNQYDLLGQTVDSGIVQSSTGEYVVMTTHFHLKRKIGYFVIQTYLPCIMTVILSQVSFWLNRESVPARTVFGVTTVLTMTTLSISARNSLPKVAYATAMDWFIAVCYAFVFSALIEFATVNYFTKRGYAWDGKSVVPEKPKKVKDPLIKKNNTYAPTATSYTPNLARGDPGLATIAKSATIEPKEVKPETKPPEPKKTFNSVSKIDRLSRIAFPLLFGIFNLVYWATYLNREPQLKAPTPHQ
T4 sequence (P18507 whole entry): T1 sequence (P18507 whole entry)
T4 sequence (P28472 whole entry): T1 sequence (P28472 whole entry)

[5] = target: T5, GABA-A receptor; alpha-5/beta-3/gamma-2 (Homo sapiens) (UniProt P18507+P28472+P31644); assay: Efficacy at GABAA alpha-5-beta-3-gamma-2 receptor expressed in mouse fibroblast L(tk-) cells measured at 300 nM derived from at least three plates/day screened over a minimum of 2 days; type: functional, cell-based; procedure, shortened: as §2
[6] = target: T3, GABA-A receptor; alpha-3/beta-3/gamma-2 (Homo sapiens); assay: Efficacy for GABA-A alpha-3-beta-3-gamma-2 receptor expressed in mouse fibroblast L(tk-) cells at 300 nM derived from at least three plates/day screened over a minimum of 2 days; type: functional, cell-based; procedure, shortened: as §2
[7] = target: T5, GABA-A receptor; alpha-5/beta-3/gamma-2 (Homo sapiens); assay: Efficacy for GABA-A alpha-5-beta-3-gamma-2 receptor expressed in mouse fibroblast L(tk-) cells at 300 nM derived from at least three plates/day screened over a minimum of 2 days; type: functional, cell-based; procedure, shortened: as §2

Ki [1] [nM] | Ki [2] [nM] | Efficacy [3] | Ki [4] [nM] | Efficacy [5] | Efficacy [6] | Efficacy [7] | SMILES
302 | 63 | 32 | – | – | – | – | Brc1cccc(-c2cnnc(OCc3ccccc3)c2)c1
51 | 19 | 66 | – | 14 | – | – | Brc1cccc(-c2cnnc(NCc3ccccc3)c2)c1
15 | 7.9 | – | 7.5 | -2 | -2 | – | Brc1cccc(-c2cnnc(-c3ccccc3)c2)c1
81 | 56 | 49 | 27 | 45 | – | – | N#Cc1ccc(-c2cnnc(-c3ccccc3)c2)cc1
23 | 17 | – | – | -57 | – | – | N#Cc1cccc(-c2cnnc(-c3ccc(F)cc3F)c2)c1
7.2 | 4 | 3.6 | – | 0 | – | – | N#Cc1cccc(-c2cnnc(-c3cccc(F)c3)c2)c1
79 | 33 | 8 | – | -29 | – | – | CCNc1cc(-c2cccc(C#N)c2)cnn1
15 | 6.1 | 59 | – | 17 | – | – | N#Cc1cccc(-c2cnnc(NCc3ccccc3)c2)c1
41 | 13 | 32 | – | – | – | -15 | N#Cc1cccc(-c2cnnc(-c3ccc(F)c(F)c3)c2)c1
60 | 17 | 60 | – | – | – | – | N#Cc1cccc(-c2cnnc(OCc3ccccc3)c2)c1
440 | 323 | – | – | – | – | – | N#Cc1ccccc1-c1cnnc(-c2ccccc2)c1
26 | 14 | – | – | – | – | – | N#Cc1cccc(-c2cnnc(-c3ccc(F)cc3)c2)c1
7.9 | 3.4 | -17 | – | -31 | – | – | N#Cc1cccc(-c2cnnc(-c3ccccc3F)c2)c1
> 666 | > 666 | – | > 666 | – | – | – | N#Cc1cccc(-c2cc(-c3ccccc3)cnn2)c1

Second part, the compound before the results:

SMILES | Ki [1] [nM] | Ki [2] [nM] | Efficacy [3] | Ki [4] [nM] | Efficacy [5] | Efficacy [6] | Efficacy [7]
CC(C)Nc1cc(-c2cccc(Br)c2)cnn1 | 22 | 7.2 | 25 | 7.3 | 14 | – | –
CCNc1cc(-c2cccc(Br)c2)cnn1 | 7.3 | 3.8 | 2 | 3.5 | -12 | – | –
CC(C)Oc1cccc(-c2cnnc(-c3ccccc3)c2)c1 | 27 | 8.4 | 22 | 12 | 18 | – | –
COc1cc(-c2cccc(Br)c2)cnn1 | 205 | 54 | 42 | – | -18 | – | –
CNc1cc(-c2cccc(Br)c2)cnn1 | 113 | 27 | 3 | 49 | -26 | – | –
Cn1ncnc1COc1cccc(-c2cnnc(-c3ccccc3)c2)c1 | 10.4 | 8.8 | 43 | 8.5 | -5 | – | –
c1ccc(-c2cnnc(-c3ccccc3)c2)cc1 | 45 | 29 | -20 | 36 | -14 | – | –
CC(C)Oc1cc(-c2cccc(Br)c2)cnn1 | 60 | 36 | 28 | 26 | 12 | – | –
COC(=O)c1cccc(-c2cnnc(-c3ccccc3)c2)c1 | 29 | 11 | -7 | – | -48 | – | –
COC(=O)c1c(-c2ccccc2)cnnc1-c1ccccc1 | 64 | 12 | – | 154 | – | – | 27
c1ccc(-c2cc(-c3cccc(-n4cnnc4)c3)cnn2)cc1 | 41 | 12 | 13 | – | -31 | – | –
COC(=O)c1sccc1-c1cnnc(-c2ccccc2)c1 | 45 | 12 | -44 | 88 | -39 | – | –
CCOc1cc(-c2cccc(C#N)c2)cnn1 | 72 | 36 | 19 | – | -9 | – | –
CN(C)c1cc(-c2cccc(Br)c2)cnn1 | 120 | 51 | -49 | 55 | -62 | – | –
c1ccc(-c2cc(-c3ccnc(-c4ccncc4)n3)cnn2)cc1 | 3.1 | 1.6 | -49 | 1.3 | -62 | – | –
CCOc1cc(-c2cccc(Br)c2)cnn1 | 19 | 5.7 | 39 | 8.6 | 4 | – | –
